In PubChem BioAssay:
Activity calls are given as the source filed them. Rule as the data show it, unless noted: active = inhibition above about 30%; inactive = the rest.

What was measured:
[1] = Her2 expression decrease, cell viability multiplex – SKBR3 breast tumor cells, AlphaScreen, ATP viability, primary screen (AID 461;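 active = Her2 level under about 52% in both replicate screens, with viability over 70% of control, limit read from the data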;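 as to Her2 level: lower value means less Her2 protein in the cells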;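 as to viability: percent of carrier control wells set as 100% viability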); conditions: SKBR3 Her2 protein level, 18-24 h, measured here: SKBR3 viability, ATP luminescence, at 10 µM
[2] = target: Receptor tyrosine-protein kinase erbB-2 (Homo sapiens) (UniProt P04626); test: as above; conditions: 18-24 h, at 10 µM, stronger effect = lower value
Sequence of Receptor tyrosine-protein kinase erbB-2 (Homo sapiens) (P04626 whole entry, looked up): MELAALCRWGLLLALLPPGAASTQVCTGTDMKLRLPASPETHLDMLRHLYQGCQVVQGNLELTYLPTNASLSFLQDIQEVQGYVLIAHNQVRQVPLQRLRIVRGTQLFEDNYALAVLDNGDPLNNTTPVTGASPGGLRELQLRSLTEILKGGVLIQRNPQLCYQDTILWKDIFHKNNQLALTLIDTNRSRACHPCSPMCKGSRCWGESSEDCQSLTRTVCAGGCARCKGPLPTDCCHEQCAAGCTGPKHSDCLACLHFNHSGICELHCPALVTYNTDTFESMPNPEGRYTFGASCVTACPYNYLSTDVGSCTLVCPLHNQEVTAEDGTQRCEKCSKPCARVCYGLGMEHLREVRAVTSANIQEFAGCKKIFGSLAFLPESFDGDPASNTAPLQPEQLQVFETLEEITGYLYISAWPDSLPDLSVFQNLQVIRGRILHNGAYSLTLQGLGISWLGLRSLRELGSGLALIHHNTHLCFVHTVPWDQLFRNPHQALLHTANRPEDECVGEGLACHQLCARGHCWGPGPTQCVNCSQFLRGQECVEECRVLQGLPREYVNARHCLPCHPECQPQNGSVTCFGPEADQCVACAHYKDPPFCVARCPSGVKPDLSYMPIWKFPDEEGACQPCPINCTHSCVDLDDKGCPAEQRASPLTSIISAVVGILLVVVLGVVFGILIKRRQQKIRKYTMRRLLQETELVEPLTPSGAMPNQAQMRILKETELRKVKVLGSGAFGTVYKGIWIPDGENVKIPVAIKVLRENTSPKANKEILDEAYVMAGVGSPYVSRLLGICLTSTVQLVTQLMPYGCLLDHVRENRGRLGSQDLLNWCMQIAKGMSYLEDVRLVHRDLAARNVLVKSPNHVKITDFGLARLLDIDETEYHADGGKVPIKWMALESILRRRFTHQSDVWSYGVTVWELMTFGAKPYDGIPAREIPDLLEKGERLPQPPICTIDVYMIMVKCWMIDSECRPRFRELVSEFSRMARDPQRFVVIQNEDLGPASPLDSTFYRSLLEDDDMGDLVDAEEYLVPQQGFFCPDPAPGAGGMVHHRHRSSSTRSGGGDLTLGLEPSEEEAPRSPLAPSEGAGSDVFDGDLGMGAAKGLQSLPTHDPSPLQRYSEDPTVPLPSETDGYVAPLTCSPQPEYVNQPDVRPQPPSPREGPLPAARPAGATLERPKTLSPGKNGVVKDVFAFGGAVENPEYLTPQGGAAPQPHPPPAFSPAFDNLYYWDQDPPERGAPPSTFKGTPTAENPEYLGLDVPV

[3] = reduced viability of SK-BR-3 breast cancer cells – cell-based, 24 h, human, pilot screen (AID 572;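 active = viability at or below 10% of carrier control in both of two separate runs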;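 also: compound exposure lasted between 18 and 24 h rather than exactly 24 h; 100% = carrier-treated control wells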); conditions: SK-BR-3 viability, CellTiter-Glo luminescence, at 10 µM, stronger effect = lower value
[4] = HUVEC growth inhibition – cell-based, human, primary screen (AID 575;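 active = viability at or below 30% in both replicate assays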;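 also: 100% = median of untreated cell wells with 0.1% DMSO on each plate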); conditions: HUVEC proliferation, CellTiter-Glo luminescence, 72 h; at 10 µM; stronger effect = lower value
In short: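 Test system – primary HUVEC, no more than 12 passages · Dosing – one dose, 10 µM final, 0.1% DMSO · Times – 72 h treatment at 37 °C · Measured by – ATP-based CellTiter-Glo luminescent read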

[5] = H69AR cell proliferation blockers – human, duplicate replicates, primary screen (AID 580;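 active = viability at or under a set limit in both replicates, limit being median viability minus 3 SD, cut at about 48% in these data, passing the limit was not always enough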;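 also: 100% = mean luminescence of untreated wells and 0% = no signal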); conditions: H69AR lung tumor cells viability, ATP luminescence, 72 h; at 10 µM; stronger effect = lower value
[6] = MRP1 drug-resistance reversers in H69AR cells – cell-based, doxorubicin co-treatment, pilot screen (AID 601;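 active = viability loss from added drug above about 55%, and viability with drug at most 40%, in both replicates, limit read from the data, passing the limit was not always enough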); conditions: CellTiter-Glo, 72 h, at 10 µM; for differential viability (reversal): stronger effect = higher value
[7] = yeast transport mutant growth inhibition pilot in 384-well plates, post-Golgi transport modulator project (AID 636; in the data active = inhibition above about 31%); conditions: absorbance 615 nm, about 18 h, stronger effect = higher value
[8] = growth suppression of yeast trafficking mutant, preliminary HTS, modulators of trafficking downstream of Golgi apparatus project, 1536-format plate, OD 615 nm (AID 637); conditions: yeast transport mutant growth, absorbance 615 nm, 18 h; stronger effect = higher value
[9] = H69AR cells + 2 uM doxorubicin, measured here: viability with 2 uM doxorubicin, stronger effect = lower value
[10] = H69AR cells, compound alone cytotoxicity

| SMILES | viability [1] | Her2 level [2] | viability [3] | viability [4] | viability [5] | differential viability (reversal) ([6]; H69AR cells + 2 uM doxorubicin) | viability [6, 9] | viability [6, 10] | inhibition [7] | inhibition [8] |
| --- | --- | --- | --- | --- | --- | --- | --- | --- | --- | --- |
| Cc1cnc(C(=O)Nc2ccc(-n3cnnn3)cc2)cn1 | 100% | 98.5% (inactive) | 100% (inactive) | 101% (inactive) | 105% (inactive) | 16.4% (inactive) | 88.9% | 105% | -4.93% (inactive) | -4.68% (inactive) |
| Cc1ccc(O)c(NC(=O)COc2cc(C)ccc2C)c1 | 93.5% | 89.5% (inactive) | 93.5% (inactive) | 77.7% (inactive) | 89.4% (inactive) | 5.4% (inactive) | 84% | 89.4% | -1.97% (inactive) | -10.3% (inactive) |
| CCC(C)NC(=O)CC1Oc2ccc(C)cc2NC1=O (stereo not given) | 105% | 99% (inactive) | 105% (inactive) | 90.3% (inactive) | 91.7% (inactive) | -2.57% (inactive) | 94.2% | 91.7% | 0.13% (inactive) | -3.28% (inactive) |
| Cc1cc(NC(=O)CSc2ccc3nnc(-c4cccc(F)c4)n3n2)no1 | 108% | 102% (inactive) | 108% (inactive) | 103% (inactive) | 94.6% (inactive) | 8.17% (inactive) | 86.4% | 94.6% | -4.19% (inactive) | -4.17% (inactive) |
| CCSc1nnc2c(n1)OC=Nc1ccc(Br)cc1-2 | 92.5% | 86% (inactive) | 92.5% (inactive) | 79.3% (inactive) | 99.7% (inactive) | 12.9% (inactive) | 86.7% | 99.7% | -0.66% (inactive) | -4.67% (inactive) |
| O=C(Cn1ncc2ccccc21)N1CCN(c2cccc(C(F)(F)F)c2)CC1 | 89.5% | 94.5% (inactive) | 89.5% (inactive) | 93.4% (inactive) | 87.1% (inactive) | -6.95% (inactive) | 94.1% | 87.1% | -5.87% (inactive) | -1.97% (inactive) |
| O=C(OCCCCN1C(=O)c2ccccc2C1=O)c1n[nH]c2ccccc12 | 92.5% | 86% (inactive) | 92.5% (inactive) | 76.4% (inactive) | 101% (inactive) | 6.39% (inactive) | 94.9% | 101% | -7.67% (inactive) | 4.29% (inactive) |
| c1cc(CNc2ccc3c(c2)OCO3)ccn1 | 80% | 92% (inactive) | 80% (inactive) | 70.7% (inactive) | 90% (inactive) | -12.5% (inactive) | 103% | 90% | -5.81% (inactive) | -2.13% (inactive) |
| CC1=C(C(N)=O)C(c2cccnc2)n2nc(SCc3ccccc3Cl)nc2N1 (stereo not given) | 79% | 94.5% (inactive) | 79% (inactive) | 87.6% (inactive) | 98.7% (inactive) | 14.7% (inactive) | 84% | 98.7% | -9.05% (inactive) | -3.77% (inactive) |
| COc1ccccc1OCc1ccc(C(=O)OCC2CCCO2)o1 (stereo not given) | 97.5% | 112% (inactive) | 97.5% (inactive) | 106% (inactive) | 100% (inactive) | 0.33% (inactive) | 99.8% | 100% | -5.39% (inactive) | -3.27% (inactive) |
| COc1ccc(NC(=O)c2cc(C(C)C)on2)c(OC)c1 | 93.5% | 85.5% (inactive) | 93.5% (inactive) | 79.5% (inactive) | 88% (inactive) | -2.67% (inactive) | 90.6% | 88% | 0.51% (inactive) | -2% (inactive) |
| Cc1nc2sc(C(c3ccccc3)N3CCN(c4ccccc4F)CC3)c(O)n2n1 (stereo not given) | 91.5% | 93.5% (inactive) | 91.5% (inactive) | 97.6% (inactive) | 100% (inactive) | 2.07% (inactive) | 98.1% | 100% | 0% (inactive) | -7.7% (inactive) |
| Cc1nn(S(=O)(=O)N2CCCCC2)c(C)c1Br | 95% | 130% (inactive) | 95% (inactive) | 96.2% (inactive) | 102% (inactive) | 5.13% (inactive) | 97.1% | 102% | -1.41% (inactive) | -6.17% (inactive) |
| Cc1c(C(=O)OCC(C)(C)CN(C)C)oc2ccccc12 | 122% | 95% (inactive) | 122% (inactive) | 101% (inactive) | 92.4% (inactive) | 8.07% (inactive) | 84.3% | 92.4% | -6.8% (inactive) | -4.6% (inactive) |
